In the library only some 0.23% were active in any assay of this set; here they are far more common.
Bcl-XL Bim block: inhibitors of Bim-Bcl-XL binding, primary screen, biochemical, multiplexed, bead flow cytometry, human Bcl-XL | Bcl-2-like protein 1 (Homo sapiens), Q07817 | Bim peptide-Bcl-XL binding, fluorescence | inhibition, % at 10 µM | hit rate 0.04% among 190,000 | AID 1007, 2008
Bim-Bcl-2: inhibitors of Bim-Bcl-2 binding, primary screen, biochemical, multiplexed, human Bcl-2 family | Apoptosis regulator Bcl-2 (Homo sapiens), P10415 | AID 950, 2007 | Bead-based flow cytometry, Bim peptide-Bcl-2 binding | inhibition, % at 10 µM | hit rate 0.06% among 190,000; in the data active = inhibition above about 40%;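 note: 0% = no compound wells with probe peptide and 100% = reference peptide inhibitor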
Bcl-B Bim block: inhibitors of Bim-Bcl-B binding, primary screen, biochemical, multiplexed, human Bcl-2 family. Bcl-2-like protein 10 (Homo sapiens), Q9HD36. bead-based flow cytometry, Bim peptide-Bcl-B binding. AID 951, 2007. hit rate 0.073% among 190,000. inhibition, % at 10 µM;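 note: 0% = tracer peptide without compound and 100% = reference inhibitor peptide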
Target sequence (Q9HD36 whole entry, looked up): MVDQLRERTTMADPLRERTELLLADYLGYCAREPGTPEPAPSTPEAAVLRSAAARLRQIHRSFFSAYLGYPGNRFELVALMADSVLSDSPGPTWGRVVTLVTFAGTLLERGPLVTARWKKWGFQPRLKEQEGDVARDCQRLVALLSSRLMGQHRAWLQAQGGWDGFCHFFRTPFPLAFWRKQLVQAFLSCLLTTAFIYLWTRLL
Rad51 HR inh: human RAD51 strand exchange inhibitors, primary screen, biochemical, fluorescence. DNA repair protein RAD51 homolog 1 (Homo sapiens), Q06609. hRad51 DNA strand exchange, fluorescence dequenching. inhibition, % at 10 µM. hit rate 0.085% among 200,000;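 active = inhibition above 40% at the single screening dose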;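 note: 0% = DMSO control wells and 100% = blanks with heterologous ssDNA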
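Assay system: Human Rad51 nucleoprotein filaments preassembled on unlabelled ssDNA | Reagent: Donor/quencher-labelled 47-bp dsDNA substrate | Doses: One concentration, 10 µM final | Times: 37 °C 15-min filament assembly, 30-min compound preincubation, 15-min exchange | Technique: Fluorescein emission 520 nm, excitation 485 nm | Benchmarks: Plate control and blank wells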
Bim-Bfl-1: inhibitors of Bim binding to Bfl-1, primary screen, biochemical, multiplexed, bead-based flow cytometry | Bim-Bfl-1 binding inhibition | inhibition, % at 10 µM | hit rate 0.12% among 190,000 | AID 1008, 2008;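 note: 0% = wells without compound plus tracer and 100% = blocker peptide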
Bcl-W Bim block: inhibitors of Bim binding to Bcl-W, primary screen, biochemical, multiplexed, bead-based flow cytometry | Bim peptide-Bcl-W binding | inhibition, % at 10 µM | hit rate 0.02% among 190,000;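 note: 0% = bound tracer without compound and 100% = peptide blocker; higher means less fluorescent Bim peptide bound to Bcl-W beads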
Target sequence (Q92843 whole entry, looked up): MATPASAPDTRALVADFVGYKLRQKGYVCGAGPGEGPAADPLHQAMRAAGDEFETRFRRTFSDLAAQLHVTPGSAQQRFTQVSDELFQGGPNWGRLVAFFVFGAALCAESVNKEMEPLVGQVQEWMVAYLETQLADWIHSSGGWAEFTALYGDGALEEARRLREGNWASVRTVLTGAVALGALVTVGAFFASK
* marks the source's active call; other numbers are inactive results. Cut-off read from the data, not from the text of the source, unless noted: active = inhibition above about 40%.

How did Cc1ccc(CNc2ccc3c(c2)OCO3)cc1 do in these assays?
Bcl-XL Bim block: 2; Bim-Bcl-2: 10; Bcl-B Bim block: -7; Rad51 HR inh: -21; Bim-Bfl-1: 40*; Bcl-W Bim block: 18

How did Cc1ccc(CNC(C)(C)CO)cc1 do in these assays?
Bcl-XL Bim block: -6; Bim-Bcl-2: 2; Bcl-B Bim block: -1; Rad51 HR inh: 16; Bim-Bfl-1: 2; Bcl-W Bim block: -1

Results for Cc1ccc2c(c1C)NC(=O)C21N2CCCC2C(C(=O)c2ccc3ccccc3c2)C12C(=O)Nc1ccccc12 (stereo not given) ?
Rad51 HR inh: 30

What do the screens show for `Cc1onc(-c2c(Cl)cccc2Cl)c1C(=O)c1ccccc1`?
Rad51 HR inh: 10

Results for CC1N(C)c2cccc3cccc(c23)N1C ?
Bcl-XL Bim block: 9; Bim-Bcl-2: 12; Bcl-B Bim block: 2; Rad51 HR inh: -3; Bim-Bfl-1: 43*; Bcl-W Bim block: 29

Results for CCN(CC(=O)NCCc1ccc(Cl)cc1)Cc1nc2ccccc2c(=O)[nH]1 ?
Bcl-XL Bim block: 2; Bim-Bcl-2: -2; Bcl-B Bim block: -3; Rad51 HR inh: 5; Bim-Bfl-1: -3; Bcl-W Bim block: -2

How did O=C(Nc1ccc2c(c1)OCCO2)c1cccc(S(=O)(=O)N2CCCCC2)c1 do in these assays?
Bcl-XL Bim block: -3; Bim-Bcl-2: -7; Bcl-B Bim block: -5; Rad51 HR inh: 122*; Bim-Bfl-1: -7; Bcl-W Bim block: 5

What do the screens show for `Cc1cnc(NC(=O)CN2C(=O)C3CC=CCC3C2=O)s1` (stereo not given)?
Bcl-XL Bim block: 4; Bim-Bcl-2: 3; Bcl-B Bim block: 3; Rad51 HR inh: -3; Bim-Bfl-1: 0; Bcl-W Bim block: 1

Results for O=C(CN1C(=O)C2CC=CCC2C1=O)Nc1nccs1 (stereo not given) ?
Bcl-XL Bim block: -5; Bim-Bcl-2: -2; Bcl-B Bim block: -4; Rad51 HR inh: 52*; Bim-Bfl-1: 0; Bcl-W Bim block: -5

Results for Cc1cc(C)c2c(c1)[C@@H]1C=CC[C@@H]1[C@H](c1ccc(S(=O)(=O)N3CCOCC3)cc1)N2 ?
Bcl-XL Bim block: 10; Bim-Bcl-2: 21; Bcl-B Bim block: 6; Bim-Bfl-1: 53*; Bcl-W Bim block: 25

How did Cc1ccccc1NC(=O)NCC1CCCO1 (stereo not given) do in these assays?
Bcl-XL Bim block: -1; Bim-Bcl-2: -3; Bcl-B Bim block: 1; Rad51 HR inh: 42*; Bim-Bfl-1: -2; Bcl-W Bim block: 0

How did CCN1/C(=C/C=C/c2oc3ccc4ccccc4c3[n+]2CC)Oc2ccc3ccccc3c21 do in these assays?
Bcl-XL Bim block: 45*; Bim-Bcl-2: 8; Bcl-B Bim block: 0; Rad51 HR inh: -394; Bim-Bfl-1: 35; Bcl-W Bim block: 26

Results for CCOc1ccc(NC2=C(Cl)C(=O)N(Cc3ccccc3)C2=O)cc1 ?
Bcl-XL Bim block: -5; Bim-Bcl-2: -11; Bcl-B Bim block: -8; Rad51 HR inh: -5; Bim-Bfl-1: -16; Bcl-W Bim block: -1

How did Cc1cc(C)c(S(=O)(=O)/N=C2/C=C(SCC(=O)O)C(=O)c3ccccc32)cc1C do in these assays?
Bcl-XL Bim block: 0; Bim-Bcl-2: 12; Bcl-B Bim block: -12; Rad51 HR inh: -47; Bim-Bfl-1: 56*; Bcl-W Bim block: 18

How did CCOC(=O)c1sc(NC(=O)CSC(=S)N2CCN(C)CC2)nc1C do in these assays?
Rad51 HR inh: -17

How did O=C(NCCc1cnn(-c2ccccc2)c1)c1cc(COc2c(F)cccc2F)on1 do in these assays?
Bcl-XL Bim block: -1; Bim-Bcl-2: -8; Bcl-B Bim block: -5; Rad51 HR inh: 4; Bim-Bfl-1: -7; Bcl-W Bim block: -1

High-throughput results deposited in PubChem BioAssay by several laboratories.
